Reference: ChEMBL document CHEMBL1125485, “Inhibitors of blood platelet cAMP phosphodiesterase. 2. Structure-activity relationships associated with 1,3-dihydro-2H-imidazo[4,5-b]quinolin-2-ones substituted with functionalized side chains” (J Med Chem, 1992)

How the values were obtained:
Oryctolagus cuniculus [1] = organism: Oryctolagus cuniculus; test: Inhibition of platelet aggregation using collagen as activating agent in rabbit platelet rich plasma (PRP); type: functional
Outline: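 Rabbit platelet-rich plasma, aggregation triggered by ADP or collagen after 3 min preincubation of PRP with drug. Single or duplicate determinations, reference agent included.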

Phosphodiesterase 3 [2] = target: T1, Phosphodiesterase 3 (Homo sapiens, UniProt Q14432+Q13370); test: Inhibition of human platelet PDE by inhibiting cyclic Adenosine monophosphate (cAMP) hydrolysis
Oryctolagus cuniculus [3] = organism: Oryctolagus cuniculus; test: Inhibition of ADP-induced platelet aggregation in rabbit platelet rich plasma (PRP); type: functional
Outline: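 Rabbit platelet-rich plasma, aggregation triggered by ADP or collagen after 3 min preincubation of PRP with drug. […] Single or duplicate determinations, reference agent included.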

Rattus norvegicus = organism: Rattus norvegicus; test: Oral efficacy in rats using the ex vivo aggregatory protocol; type: functional
Outline: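 Rats given compound orally, then ADP-induced platelet aggregation measured ex vivo.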

[4] = Inhibition of human platelet c-AMP phosphodiesterase hydrolysis of cAMP
Mustela putorius furo [5] = test: Change in mean arterial blood pressure (MABP) in anesthetized ferrets by intraduodenal dose at 0.3 mg/kg; type: functional, Artery; conditions: dose 3 mg/kg, in the assay text read “3 mg/kg” for “0.3 mg/kg”
Outline: (§1)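 Anesthetized ferrets dosed intraduodenally; heart rate, mean arterial blood pressure and right ventricular contractile force monitored as dose-dependent changes, reported as maximum change (%). Averages from at least three separate experiments.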

[6] = target: cGMP-dependent 3',5'-cyclic phosphodiesterase (Homo sapiens, UniProt O00408); test: Inhibition of human platelet PDE by inhibiting cyclic Guanosine monophosphate (cGMP) hydrolysis
Chain of cGMP-dependent 3',5'-cyclic phosphodiesterase (O00408 whole entry): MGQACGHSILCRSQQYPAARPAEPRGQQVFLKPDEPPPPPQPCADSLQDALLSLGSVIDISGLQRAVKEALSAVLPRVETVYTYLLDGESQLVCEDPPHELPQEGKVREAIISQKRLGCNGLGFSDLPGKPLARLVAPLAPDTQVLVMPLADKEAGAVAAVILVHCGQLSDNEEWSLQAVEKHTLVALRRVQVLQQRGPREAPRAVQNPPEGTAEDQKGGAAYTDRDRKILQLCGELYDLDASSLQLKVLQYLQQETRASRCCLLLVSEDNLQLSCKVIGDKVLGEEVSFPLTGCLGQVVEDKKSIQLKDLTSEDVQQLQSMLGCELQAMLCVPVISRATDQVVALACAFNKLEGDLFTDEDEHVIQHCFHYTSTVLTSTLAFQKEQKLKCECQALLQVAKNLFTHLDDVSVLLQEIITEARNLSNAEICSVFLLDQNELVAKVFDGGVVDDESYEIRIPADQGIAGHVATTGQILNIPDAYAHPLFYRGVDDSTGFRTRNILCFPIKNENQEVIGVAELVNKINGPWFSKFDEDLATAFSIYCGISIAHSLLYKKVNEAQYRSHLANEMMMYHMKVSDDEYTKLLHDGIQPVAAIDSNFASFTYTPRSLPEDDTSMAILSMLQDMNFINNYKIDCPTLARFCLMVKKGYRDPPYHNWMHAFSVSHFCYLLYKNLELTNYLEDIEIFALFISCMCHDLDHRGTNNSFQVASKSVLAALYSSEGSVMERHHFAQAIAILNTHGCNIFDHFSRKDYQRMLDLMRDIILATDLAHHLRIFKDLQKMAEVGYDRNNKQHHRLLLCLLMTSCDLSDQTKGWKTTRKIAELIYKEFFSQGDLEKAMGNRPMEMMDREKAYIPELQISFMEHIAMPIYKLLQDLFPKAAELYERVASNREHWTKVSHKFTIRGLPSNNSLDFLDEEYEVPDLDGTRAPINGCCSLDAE

Mustela putorius furo [7] = test: Change in mean arterial blood pressure (MABP) in anesthetized ferrets by intraduodenal dose at 3 mg/kg; type: functional, Artery; conditions: dose 10 mg/kg, in the assay text read “10 mg/kg” for “3 mg/kg”; outline: as §1
Oryctolagus cuniculus [8] = test: Inhibition of thrombus formation (mean thrombus area) in conscious rabbits at 3.0 mg/kg; type: functional; conditions: values are per cent of control
Outline: (§2)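 Conscious rabbit ear biolaser model: ruby laser induces microvascular thrombi. Predose mean thrombus area from 10 vessels, then compound given orally as suspension in H2O/Tween 20 and 10 trials repeated 2 h later in the same rabbit; percent inhibition versus predose. At least three rabbits.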

Mustela putorius furo [9] = test: Change in heart rate (HR)in anesthetized ferrets by intraduodenal dose at 0.3 mg/kg; type: functional; conditions: dose 3 mg/kg, in the assay text read “3 mg/kg” for “0.3 mg/kg”; outline: as §1
Oryctolagus cuniculus [10] = test: Inhibition of thrombus formation (mean thrombus area) in conscious rabbits at 0.3 mg/kg; type: functional; conditions: values are per cent of control; outline: as §2
Mustela putorius furo [11] = test: Change in right ventricular contractile force (RCVF) in anesthetized ferrets by intraduodenal dose at 10 mg/kg; conditions: Heart right ventricle
Mustela putorius furo [12] = test: Change in right ventricular contractile force (RCVF) in anesthetized ferrets by intraduodenal dose at 0.3 mg/kg; type: functional; conditions: Heart right ventricle, dose 3 mg/kg, in the assay text read “3 mg/kg” for “0.3 mg/kg”; outline: as §1
Oryctolagus cuniculus [13] = test: Inhibition of thrombus formation (mean thrombus area) in conscious rabbits at 1.0 mg/kg; type: functional; conditions: values are per cent of control; outline: as §2
Canis familiaris [14] = test: Inhibition of coronary artery occlusion (mean area under flow time curve) in anesthetized dog at 0.03 mg/kg; type: functional; conditions: Canis lupus familiaris
Outline: (§3)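 Modified Folts-type coronary stenosis-occlusion model of large-vessel thrombosis; read-out mean area under flow-time curve (% seconds) compared with vehicle-treated animals, as percent inhibition of thrombus formation. Five animals.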

Mustela putorius furo [15] = test: Change in heart rate (HR)in anesthetized ferrets by intraduodenal dose at 10 mg/kg
Canis familiaris [16] = test: Inhibition of coronary artery occlusion (mean area under flow time curve) in anesthetized dog at 0.3 mg/kg; type: functional; conditions: Canis lupus familiaris; outline: as §3
Oryctolagus cuniculus [17] = test: Inhibition of thrombus formation (mean thrombus area) in conscious rabbits at 10.0 mg/kg; type: functional; conditions: values are per cent of control; outline: as §2
Canis familiaris [18] = test: Inhibition of coronary artery occlusion (mean area under flow time curve) in anesthetized dog at 0.1 mg/kg; type: functional; conditions: Canis lupus familiaris; outline: as §3
Phosphodiesterase 3 [19] = target: T1, Phosphodiesterase 3; test: Inhibition of human platelet PDE cAMP hydrolysis
Canis familiaris [20] = test: Inhibition of coronary artery occlusion (mean area under flow time curve) in anesthetized dog at 0.01 mg/kg; type: functional; conditions: Canis lupus familiaris; outline: as §3

| SMILES | EC50 (Oryctolagus cuniculus [1]) [nM] | IC50 (Phosphodiesterase 3 [2]) [nM] | ED50 (Rattus norvegicus) [mg/kg] | IC50 [6] [nM] | response, % of control at 3 mg/kg (Oryctolagus cuniculus [8]) [%] | response, % of control at 0.3 mg/kg (Oryctolagus cuniculus [10]) [%] | response, % of control at 1 mg/kg (Oryctolagus cuniculus [13]) [%] | inhibition in vivo at 0.03 mg/kg (Canis familiaris [14]) [%] | inhibition in vivo at 0.1 mg/kg (Canis familiaris [18]) [%] | also measured |
| --- | --- | --- | --- | --- | --- | --- | --- | --- | --- | --- |
| CN(C)C(=O)CCCOc1ccc2[nH]c3nc(O)nc-3cc2c1 | 950 | 40 | > 10 | – | – | – | – | – | – | EC50 (Oryctolagus cuniculus [3]): 4770 nM |
| COC(=O)/C=C/C=C/c1ccc2[nH]c3nc(O)nc-3cc2c1 | 670 | – | 10 | – | – | – | – | – | – | IC50 [4]: 90 nM |
| O=c1[nH]c2cc3cc(OCCCCS(=O)(=O)c4ccccc4)ccc3nc2[nH]1 | – | 1 | – | > 100000 | 62 | 137 | 74 | 115 | – | MABP (Mustela putorius furo [5]): -9%; MABP (Mustela putorius furo [7]): -11%; HR (Mustela putorius furo [9]): 13%; RVCF (Mustela putorius furo [11]): 39%; RVCF (Mustela putorius furo [12]): 16%; HR (Mustela putorius furo [15]): 31% |
| CN(C(=O)CCCOc1ccc2nc3[nH]c(=O)[nH]c3cc2c1)C1CCCCC1 | 2 | 2 | 2.9 | 6000 | – | 97 | 65 | 115 | – | inhibition in vivo at 0.3 mg/kg (Canis familiaris [16]): > 120% |
| O=C1CN2Cc3c(ccc(Cl)c3Cl)N=C2N1 [ANAGRELIDE] | – | – | – | – | 68 | – | 98 | 72 | 106 | inhibition in vivo at 0.3 mg/kg (Canis familiaris [16]): 117%; response, % of control at 10 mg/kg (Oryctolagus cuniculus [17]): 49% |
| Cn1c(O)nc2nc3ccc(OCCCC(=O)NC4CCCCC4)cc3cc21 | 20 | – | – | > 100000 | – | – | – | – | – | IC50 (Phosphodiesterase 3 [19]): 700 nM |
| O=C(O)CCCOc1ccc2[nH]c3nc(O)nc-3cc2c1 | – | – | – | 30000 | 65 | 144 | 70 | 115 | 111 | inhibition in vivo at 0.01 mg/kg (Canis familiaris [20]): 89% |
| CCOC(=O)/C=C/c1ccc2[nH]c3nc(O)nc-3cc2c1 | 280 | – | – | – | – | – | – | – | – | IC50 [4]: 1000 nM |
| COC(=O)CCCOc1ccc2nc3[nH]c(=O)[nH]c3cc2c1 | 20 | 400 | – | > 100000 | 78 | 145 | 74 | 109 | 120 | inhibition in vivo at 0.01 mg/kg (Canis familiaris [20]): 78% |
